In brackets after ≈: the same amount, converted by molar mass.
What was measured:
[1] = system: COLO 205; assay: Growth inhibition of human COLO205 cells; type: functional; conditions: for EC50: read-out: ED50 (the source's name)
[2] = Growth inhibition of human HL60(TB) cells; type: functional, HL-60(TB); conditions: HL-60
[3] = system: NCI-H522; assay: Growth inhibition of human NCI-H522 cells; type: functional
[4] = system: SK-MEL-2; assay: Growth inhibition of human SK-MEL-2 cells; type: functional
Method in brief: (§1)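 Tested at the NCI in its human disease-oriented in vitro screen of 60 tumour cell lines, following the Monks et al. methods. Activity is expressed as GI50, given as log molar values.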

[5] = system: HCC 2998; assay: Growth inhibition of human HCC2998 cells; type: functional
[6] = system: NCI-H226; assay: Growth inhibition of human NCI-H226 cells; type: functional
[7] = Growth inhibition of human […] cells; type: functional
[8] = Growth inhibition of human RPMI8266 cells; type: functional
[9] = Growth inhibition of human DMS144 cells; type: functional
[10] = Growth inhibition of human OVACR8 cells; type: functional
[11] = system: CCRF-CEM; assay: Growth inhibition of human CCRF-CEM cells; type: functional
[12] = system: U-251; assay: Growth inhibition of human U251 cells; type: functional; method in brief: as §1
[13] = system: UO-31; assay: Growth inhibition of human UO31 cells; type: functional; method in brief: as §1
[14] = system: DLD-1; assay: Growth inhibition of human DLD1 cells; type: functional
[15] = system: SNB-75; assay: Growth inhibition of human SNB75 cells; type: functional; method in brief: as §1
[16] = system: A549; assay: Growth inhibition of human A549 cells; type: functional
[17] = system: TK-10; assay: Growth inhibition of human TK10 cells; type: functional; method in brief: as §1
[18] = system: SK-MEL-28; assay: Growth inhibition of human SK-MEL-28 cells; type: functional; method in brief: as §1
[19] = system: SF-268; assay: Growth inhibition of human SF268 cells; type: functional; method in brief: as §1
[20] = system: HCT-116; assay: Growth inhibition of human HCT116 cells; type: functional
[21] = Growth inhibition of human LXFL529 cells; type: functional; conditions: LXFL 529
[22] = system: NCI-H322M; assay: Growth inhibition of human NCI-H322M cells; type: functional
[23] = system: SR; assay: Growth inhibition of human SR cells; type: functional; method in brief: as §1
[24] = system: DMS-273; assay: Growth inhibition of human DMS273 cells; type: functional
[25] = system: SK-OV-3; assay: Growth inhibition of human SK-OV-3 cells; type: functional; method in brief: as §1
[26] = system: UACC-62; assay: Growth inhibition of human UACC62 cells; type: functional; method in brief: as §1
[27] = system: MOLT-4; assay: Growth inhibition of human MOLT4 cells; type: functional
[28] = system: LOX IMVI; assay: Growth inhibition of human LOX IMVI cells; type: functional
[29] = system: HCT-15; assay: Growth inhibition of human HCT15 cells; type: functional
[30] = Growth inhibition of human OVACR5 cells; type: functional
[31] = system: M19-MEL; assay: Growth inhibition of human M19-MEL cells; type: functional
[32] = Growth inhibition of human OVACR4 cells; type: functional
[33] = system: NCI-H460; assay: Growth inhibition of human NCI-H460 cells; type: functional
[34] = system: SK-MEL-5; assay: Growth inhibition of human SK-MEL-5 cells; type: functional; conditions: for EC50: read-out: ED50 (the source's name); method in brief: as §1
[35] = system: Malme-3M; assay: Growth inhibition of human MALME-3M cells; type: functional
[36] = system: SNB-19; assay: Growth inhibition of human SNB19 cells; type: functional; method in brief: as §1
[37] = system: XF498; assay: Growth inhibition of human XF498 cells; type: functional; method in brief: as §1
[38] = system: M14; assay: Growth inhibition of human M14 cells; type: functional
[39] = system: IGROV-1; assay: Growth inhibition of human IGROV1 cells; type: functional
[40] = system: HOP-92; assay: Growth inhibition of human HOP92 cells; type: functional
[41] = system: SF-539; assay: Growth inhibition of human SF539 cells; type: functional; method in brief: as §1
[42] = system: K562; assay: Growth inhibition of human K562 cells; type: functional
[43] = system: ACHN; assay: Growth inhibition of human ACHN cells; type: functional
[44] = system: SW-620; assay: Growth inhibition of human SW620 cells; type: functional; method in brief: as §1
[45] = system: KM-20L2; assay: Growth inhibition of human KM20L2 cells; type: functional
[46] = system: 786-0; assay: Growth inhibition of human 786-0 cells; type: functional
[47] = system: KB; assay: Growth inhibition of human KB cells; type: functional; conditions: read-out: ED50 (the source's name)
Method in brief: (§2)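 In-house cytotoxicity assay following an NCI protocol, run on a panel of human tumour lines: KB nasopharyngeal epidermoid carcinoma and HCT-8 ileocecal adenocarcinoma. Potency is reported as ED50 in µg/mL.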

[48] = system: HCT-8; assay: Growth inhibition of human HCT8 cells; type: functional; conditions: read-out: ED50 (the source's name); method in brief: as §2
[49] = system: SN12C; assay: Growth inhibition of human SN12C cells; type: functional; method in brief: as §1
[50] = system: HT-29; assay: Growth inhibition of human HT29 cells; type: functional
[51] = system: HOP-62; assay: Growth inhibition of human HOP62 cells; type: functional
[52] = system: KM12; assay: Growth inhibition of human KM12 cells; type: functional

With `COc1ccc2c([nH]c3cc(O)c(C)cc32)c1CC=C(C)C` the GI50 [1] was 25.1 µM, the GI50 [2] was 7.94 µM and the GI50 [3] was 5.89 µM. For the same compound, the GI50 [4] was 25.1 µM, the GI50 [5] was 5.5 µM and the GI50 [6] was 25.1 µM. The GI50 [7] was 5.37 µM, the GI50 [8] was 8.32 µM and the GI50 [9] was 20.9 µM. It also gave a GI50 [10] of 4.47 µM, a GI50 [11] of 5.37 µM and a GI50 [12] of 5.89 µM. It also gave a GI50 [13] of 14.5 µM, a GI50 [14] of 9.12 µM and a GI50 [15] of 11.5 µM. It also gave a GI50 [16] of 8.51 µM, a GI50 [17] of 5.01 µM and a GI50 [18] of 25.1 µM. For the same compound, the GI50 [19] was 9.55 µM, the GI50 [20] was 12 µM and the GI50 [21] was 8.71 µM. The GI50 [22] was 10.7 µM, the GI50 [23] was 7.24 µM and the GI50 [24] was 8.51 µM. It also gave a GI50 [25] of 25.1 µM, a GI50 [26] of 9.12 µM and a GI50 [27] of 4.9 µM. It also gave a GI50 [28] of 4.37 µM, a GI50 [29] of 5.13 µM and a GI50 [30] of 25.1 µM. It also gave a GI50 [31] of 12.3 µM, a GI50 [32] of 22.4 µM and a GI50 [33] of 5.62 µM. The GI50 [34] was 8.13 µM, the GI50 [35] was 17.4 µM and the GI50 [36] was 25.1 µM. It also gave a GI50 [37] of 25.1 µM, a GI50 [38] of 1.62 µM and a GI50 [39] of 2.29 µM. For the same compound, the GI50 [40] was 7.94 µM, the GI50 [41] was 7.94 µM and the GI50 [42] was 5.75 µM. The GI50 [43] was 9.33 µM, the GI50 [44] was 6.76 µM and the GI50 [45] was 16.2 µM. The GI50 [46] was 4.37 µM.
In the case of `COc1ccc2[nH]c3c(c2c1)C(=O)C=C(C)C3=O`, the EC50 [1] is reported as > 20 µg/mL, the EC50 [47] is reported as 5.08 µg/mL (≈ 21.1 µM) and the EC50 [48] is reported as 6.03 µg/mL (≈ 25 µM). It also gave an EC50 [34] of 6.22 µg/mL (≈ 25.8 µM).
`COc1cccc2c3c([nH]c12)C(=O)C(C)=CC3=O` gave an EC50 [1] of 5.18 µg/mL (≈ 21.5 µM), an EC50 [47] of 0.92 µg/mL (≈ 3.81 µM) and an EC50 [48] of 4.7 µg/mL (≈ 19.5 µM). The EC50 [34] was 5.5 µg/mL (≈ 22.8 µM).
Work on `COc1ccc2[nH]c3c(c2c1)C(=O)C(C)=CC3=O` yielded an EC50 [1] of 0.87 µg/mL (≈ 3.61 µM), an EC50 [47] of 0.76 µg/mL (≈ 3.15 µM) and an EC50 [48] of 7.91 µg/mL (≈ 32.8 µM). For the same compound, the EC50 [34] was 0.55 µg/mL (≈ 2.28 µM).
For `COc1cc(Cc2c(C)cc(OC)c3[nH]c4ccccc4c23)cc2c1[nH]c1ccccc12`, the GI50 [1] was 12 µM, the GI50 [2] was 7.94 µM and the GI50 [3] was 5.01 µM. For the same compound, the GI50 [4] was 3.98 µM, the GI50 [5] was 5.37 µM and the GI50 [6] was 4.68 µM. The GI50 [7] was 5.37 µM, the GI50 [8] was 10 µM and the GI50 [49] was 6.46 µM. For the same compound, the GI50 [9] was 10.5 µM, the GI50 [10] was 4.57 µM and the GI50 [11] was 8.51 µM. For the same compound, the GI50 [12] was 5.01 µM, the GI50 [13] was 6.03 µM and the GI50 [14] was 8.91 µM. For the same compound, the GI50 [15] was 5.75 µM, the GI50 [16] was 5.75 µM and the GI50 [17] was 12 µM. The GI50 [50] was 7.76 µM, the GI50 [18] was 8.71 µM and the GI50 [19] was 6.92 µM. For the same compound, the GI50 [20] was 9.12 µM, the GI50 [21] was 4.17 µM and the GI50 [22] was 7.24 µM. It also gave a GI50 [23] of 7.76 µM, a GI50 [51] of 5.5 µM and a GI50 [24] of 7.59 µM. For the same compound, the GI50 [25] was 8.71 µM, the GI50 [26] was 5.62 µM and the GI50 [27] was 5.75 µM. It also gave a GI50 [28] of 3.89 µM, a GI50 [29] of 6.92 µM and a GI50 [30] of 5.01 µM. It also gave a GI50 [31] of 9.77 µM, a GI50 [33] of 5.13 µM and a GI50 [34] of 3.98 µM. For the same compound, the GI50 [35] was 4.47 µM, the GI50 [36] was 5.89 µM and the GI50 [37] was 6.03 µM. For the same compound, the GI50 [38] was 5.13 µM, the GI50 [39] was 9.12 µM and the GI50 [52] was 5.37 µM. It also gave a GI50 [40] of 7.59 µM, a GI50 [41] of 4.57 µM and a GI50 [42] of 7.24 µM. The GI50 [43] was 4.68 µM, the GI50 [44] was 8.13 µM and the GI50 [45] was 5.25 µM. For the same compound, the GI50 [46] was 5.37 µM.
Compound `COc1cc(CO)cc2c1[nH]c1ccccc12` [KOENOLINE] has a GI50 [6] of 1.74 µM and a TGI ([6]; read-out: pTGI) of 5.25 µM.
In the case of `COc1ccc2c3c([nH]c2c1)C(=O)C=C(C)C3=O`, the EC50 [1] is reported as > 20 µg/mL, the EC50 [47] is reported as > 20 µg/mL and the EC50 [48] is reported as > 20 µg/mL. For the same compound, the EC50 [34] was 7.25 µg/mL (≈ 30.1 µM).
For `CC1=CC(=O)c2[nH]c3ccc(Cl)cc3c2C1=O`, the EC50 [1] was > 20 µg/mL, the EC50 [47] was 4.39 µg/mL (≈ 17.9 µM) and the EC50 [48] was 6.45 µg/mL (≈ 26.3 µM). For the same compound, the EC50 [34] was 0.83 µg/mL (≈ 3.38 µM).
For `CC1=CC(=O)c2[nH]c3ccc(C)cc3c2C1=O`, the EC50 [1] was 3.52 µg/mL (≈ 15.6 µM), the EC50 [47] was 0.92 µg/mL (≈ 4.08 µM) and the EC50 [48] was 6.49 µg/mL (≈ 28.8 µM). The EC50 [34] was 0.66 µg/mL (≈ 2.93 µM).
